≈ marks a conversion by molar mass, not a printed value. Calls of active or inactive are those of the source. No cut-off for these calls is given here.
What was measured:
Staphylococcus aureus [1] = assay: Potency index, ratio of MIC for tetracycline to MIC for test compound against Methicillin resistant Staphylococcus aureus; format: functional
Staphylococcus aureus [2] = assay: Bactericidal activity against Methicillin resistant Staphylococcus aureus Mu50 assessed as CFU reduction at 30 uM for 1 hr; format: functional
Method in brief: (§1)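 Log-phase Mu50 cultures (OD600 ≈ 0.5) mixed with a range of inhibitor concentrations, shaken 1,000 rpm at 37 °C for 1 hr under normal room light. Cultures then serially diluted in LB, plated on LB agar and incubated overnight at 37 °C. Activity expressed as reduction in CFU relative to untreated control containing matching DMSO.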

Staphylococcus aureus [3] = assay: Bactericidal activity against Methicillin resistant Staphylococcus aureus Mu50 assessed as CFU reduction for 1 hr; format: functional, organism-based; method in brief: as §1
Staphylococcus aureus [4] = assay: Bacteriostatic activity against Staphylococcus aureus ATCC 6538 after 24 hrs; format: functional; conditions: ATCC 6538, 24 h
Staphylococcus aureus [5] = assay: Bacteriostatic activity against NorA deficient Staphylococcus aureus K1758; format: functional
Method in brief: (§2)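 Broth microdilution MIC per CLSI guidance in LB, 37 °C, shaking 250 rpm, 24 hr; run in triplicate in three separate experiments. MIC taken as lowest inhibitor concentration with no growth. Compounds from DMSO stocks; untreated controls carry equal DMSO.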

[6] = target: T1, Protein translocase subunit SecA 1 (Staphylococcus aureus (strain NCTC 8325)) (UniProt O06446); assay: Inhibition of Staphylococcus aureus SecA1 assessed as reduction in secretion of alpha-hemolysin at 10 uM by Western blot analysis
T1 sequence (whole entry): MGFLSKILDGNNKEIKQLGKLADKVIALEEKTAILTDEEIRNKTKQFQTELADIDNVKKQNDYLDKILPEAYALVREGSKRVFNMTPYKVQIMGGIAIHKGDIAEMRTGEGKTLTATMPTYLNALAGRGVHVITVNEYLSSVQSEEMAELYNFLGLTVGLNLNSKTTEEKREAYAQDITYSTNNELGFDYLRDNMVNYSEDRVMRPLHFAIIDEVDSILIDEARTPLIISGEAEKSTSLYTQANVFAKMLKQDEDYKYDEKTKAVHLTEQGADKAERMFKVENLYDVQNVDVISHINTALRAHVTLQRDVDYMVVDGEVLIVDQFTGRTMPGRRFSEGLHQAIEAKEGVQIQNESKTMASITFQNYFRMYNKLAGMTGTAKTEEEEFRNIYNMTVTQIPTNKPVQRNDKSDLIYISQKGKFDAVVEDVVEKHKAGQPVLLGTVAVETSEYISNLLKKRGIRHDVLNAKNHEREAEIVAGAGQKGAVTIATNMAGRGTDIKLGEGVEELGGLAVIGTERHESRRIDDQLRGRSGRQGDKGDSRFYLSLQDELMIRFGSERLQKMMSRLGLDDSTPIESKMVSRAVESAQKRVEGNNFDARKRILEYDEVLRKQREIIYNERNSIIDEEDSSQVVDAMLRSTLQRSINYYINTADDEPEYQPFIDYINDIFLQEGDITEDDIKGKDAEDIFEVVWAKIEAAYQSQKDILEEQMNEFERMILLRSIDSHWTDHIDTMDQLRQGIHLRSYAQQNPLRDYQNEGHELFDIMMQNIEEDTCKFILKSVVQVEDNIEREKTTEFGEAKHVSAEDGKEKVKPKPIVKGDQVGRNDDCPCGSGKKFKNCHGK
Method in brief: (§3)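 S. aureus Mu50 grown in LB at 37 °C; inhibitor added at mid-log phase and cultures sampled at several time points. Supernatants separated by centrifugation, filtered 0.45 μm, and probed by Western blot with antibodies to α-hemolysin, TSST-1 or enterotoxin B.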

[7] = target: T1, Protein translocase subunit SecA 1 (Staphylococcus aureus (strain NCTC 8325)); assay: Inhibition of Staphylococcus aureus SecA1 assessed as reduction in secretion of TSST-1 at 10 uM by Western blot analysis; method in brief: as §3
Staphylococcus aureus [8] = assay: Bactericidal activity against Methicillin sensitive Staphylococcus aureus ATCC 6538 assessed as CFU reduction at 30 uM for 1 hr; format: functional
Method in brief: (§4)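 Log-phase LB cultures (OD600 ≈ 0.5) mixed with a range of inhibitor concentrations, shaken at 1,000 rpm, 37 °C, 1 hr, under normal room light. Cultures serially diluted in LB, plated on LB agar, incubated overnight at 37 °C. CFU counted; bactericidal effect taken as CFU reduction versus untreated control.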

Staphylococcus aureus [9] = assay: Bacteriostatic activity against Staphylococcus aureus K2068 overexpressing MepA; format: functional; method in brief: as §2
Staphylococcus aureus [10] = assay: Effect on general protein synthesis in Staphylococcus aureus Mu50 at 10 uM measured within 15 hrs; format: ADME, organism-based; conditions: in vivo
[11] = target: T1, Protein translocase subunit SecA 1 (Staphylococcus aureus (strain NCTC 8325)); assay: Non-competitive inhibition of Staphylococcus aureus ATCC 35556 SecA1 liposomal ATPase activity in Xenopus laevis oocytes incubated for 3 hrs measured by Lineweaver-Burk plot analysis; format: cell-based
Method in brief: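 SaSecA1-liposome plus proOmpA co-injected into Xenopus oocytes at varying ATP and inhibitor concentrations, incubated 3 hr at 23 °C, ion current recorded 1 min; n = 9-10. Inhibition mode assessed across ATP levels.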

[12] = target: T2, Protein translocase subunit SecA 1 (Staphylococcus aureus (strain NCTC 8325), UniProt O06446); assay: Inhibition of Staphylococcus aureus ATCC 35556 SecA1 liposome dependent proOmpA translocation incubated for 1.5 hrs measured by Western blot analysis
T2 sequence (O06446 whole entry): T1 sequence (whole entry)
Method in brief: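 Per 0.1 ml: 50 mM Tris-HCl pH 7.6, 20 mM NH4Cl, 25 mM KCl, 2 mM Mg(OAc)2, ATP-regenerating system, 1.5 μg SaSecA1, 100 ng SecB, 120 ng proOmpA, 120 μg liposomes, with varying inhibitor; 30 °C, 1.5 hr. Translocated proOmpA scored as proteinase K-protected, quantified by Western blot; n = 3.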

Staphylococcus aureus [13] = assay: Bacteriostatic activity against Staphylococcus aureus Mu3 after 24 hrs; format: functional; conditions: Mu3, 24 h; method in brief: as §2
Staphylococcus aureus [14] = assay: Potency index, ratio of MIC for erythromycin to MIC for test compound against Methicillin resistant Staphylococcus aureus; format: functional
Staphylococcus aureus [15] = assay: Bacteriostatic activity against MepA deficient Staphylococcus aureus K2908; format: functional; method in brief: as §2
Staphylococcus aureus [16] = assay: Bacteriostatic activity against Staphylococcus aureus K2361 overexpressing NorA; format: functional; method in brief: as §2
Staphylococcus aureus [17] = assay: Potency index, ratio of MIC for norfloxacin to MIC for test compound against Methicillin resistant Staphylococcus aureus; format: functional
Staphylococcus aureus [18] = assay: Potency index, ratio of MIC for rifampicin to MIC for test compound against Methicillin resistant Staphylococcus aureus; format: functional
Staphylococcus aureus [19] = assay: Bactericidal activity against Methicillin sensitive Staphylococcus aureus ATCC 6538 assessed as CFU reduction for 1 hr; format: functional, organism-based; method in brief: as §4

CCCCCCC1c2ccc(O)cc2Oc2cc(O)ccc21
Ratio (Staphylococcus aureus [1]): 7
Activity (Staphylococcus aureus [2]): >3 log10CFU/ml
Activity (Staphylococcus aureus [3]): Dose-dependent effect
MIC (Staphylococcus aureus [4]): 4 µg/mL (≈ 13.4 µM)
MIC (Staphylococcus aureus [5]): 4 µg/mL (≈ 13.4 µM)
inhibition [6]: Active
inhibition [7]: Active
Activity (Staphylococcus aureus [8]): 2 log10CFU/ml
MIC (Staphylococcus aureus [9]): 4 µg/mL (≈ 13.4 µM)
Activity (Staphylococcus aureus [10]): Non-toxic
inhibition [11]: Active
IC50 [12]: 4 µM
MIC (Staphylococcus aureus [13]): 4 µg/mL (≈ 13.4 µM)
Ratio (Staphylococcus aureus [14]): 250
MIC (Staphylococcus aureus [15]): 4 µg/mL (≈ 13.4 µM)
MIC (Staphylococcus aureus [16]): 4 µg/mL (≈ 13.4 µM)
Ratio (Staphylococcus aureus [17]): 7
Ratio (Staphylococcus aureus [18]): 250
Activity (Staphylococcus aureus [19]): Dose-dependent effect
